Experimental data from ChEMBL document CHEMBL1157589, “Antifungal 3,5-disubstituted furanones: From 5-acyloxymethyl to 5-alkylidene derivatives” (Bioorg Med Chem, 2010).
In brackets after ≈: the same amount, converted by molar mass.

Assays:
[1] = test system: Trichosporon beigelii; experiment: Antifungal activity against Trichosporon beigelii 1188 after 48 hrs by microdilution method; type: functional; conditions: Trichosporon beigelii, 1188, 48 h
Summary of the method: (§1)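 Yeasts held on Sabouraud dextrose agar. MIC by NCCLS M27-A broth microdilution in RPMI 1640 with L-glutamine, buffered with 0.165 M MOPS to pH 7.0. Compounds in DMSO (≤2% final), twofold dilutions 500–0.48. Final inoculum 5 × 10³ ± 0.2 cfu mL⁻¹. Incubated at 35 °C; absorbance at 540 nm read at 24 and 48 h. MIC is 80% growth inhibition versus control; run twice in duplicate.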

[2] = test system: Trichophyton mentagrophytes; experiment: Antifungal activity against Trichophyton mentagrophytes 445 after 120 hrs by microdilution method; type: functional; conditions: Trichophyton mentagrophytes, 445, 120 h
Summary of the method: (§2)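 Dermatophyte held on Sabouraud dextrose agar. M27-A microdilution in MOPS-buffered (0.165 M, pH 7.0) RPMI 1640 with L-glutamine. DMSO ≤2% final; twofold dilutions 500–0.48. Inoculum 5 × 10³ ± 0.2 cfu mL⁻¹ final. Incubated at 35 °C; MIC read visually at 72 and 120 h as 80% inhibition of control growth; determined twice in duplicate.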

[3] = test system: Candida parapsilosis; experiment: Antifungal activity against Candida parapsilosis ATCC 22019 after 48 hrs by microdilution method; type: functional; conditions: Lodderomyces parapsilosis, ATCC 22019, 48 h; summary of the method: as §1
[4] = test system: Trichophyton mentagrophytes; experiment: Antifungal activity against Trichophyton mentagrophytes 445 after 72 hrs by microdilution method; type: functional; conditions: Trichophyton mentagrophytes, 445, 72 h; summary of the method: as §2
[5] = test system: Aspergillus fumigatus; experiment: Antifungal activity against Aspergillus fumigatus 231 after 48 hrs by microdilution method; type: functional; conditions: Aspergillus fumigatus, 231, 48 h
Summary of the method: (§3)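 Filamentous strains held on Sabouraud dextrose agar. NCCLS M27-A broth microdilution in RPMI 1640 with L-glutamine and 0.165 M MOPS, pH 7.0. DMSO diluent ≤2% final; twofold dilutions 500–0.48. Inoculum 5 × 10³ ± 0.2 cfu mL⁻¹ final.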

[6] = test system: CCRF-CEM; experiment: Cytostatic activity against human CCRF-CEM cells after 72 hrs by XTT assay; type: functional, cell-based
Summary of the method: (§4)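 Leukemia cells (L1210 ATCC CCL 219, CCRF-CEM ATCC CCL 119, HL-60 ATCC CCL 240) grown in 24-well plates in RPMI 1640 with fetal calf serum. Growth assessed 72 h after drug addition. Viability measured by XTT spectrophotometric assay; potency given as IC50.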

[7] = test system: Nakaseomyces glabratus; experiment: Antifungal activity against Candida glabrata 20/I after 24 hrs by microdilution method; type: functional; summary of the method: as §1
[8] = test system: Pichia kudriavzevii; experiment: Antifungal activity against Candida krusei ATCC 6258 after 48 hrs by microdilution method; type: functional; conditions: ATCC 6258, 48 h; summary of the method: as §1
[9] = test system: Candida albicans; experiment: Antifungal activity against Candida albicans ATCC 90028 after 48 hrs by microdilution method; type: functional; conditions: ATCC 90028, 48 h; summary of the method: as §1
[10] = test system: Lichtheimia corymbifera; experiment: Antifungal activity against Absidia corymbifera 272 after 48 hrs by microdilution method; type: functional; conditions: Lichtheimia corymbifera, 272, 48 h; summary of the method: as §3
[11] = test system: Clavispora lusitaniae; experiment: Antifungal activity against Candida lusitaniae 2446/I after 48 hrs by microdilution method; type: functional; summary of the method: as §1
[12] = test system: L1210; experiment: Cytostatic activity against mouse L1210 cells after 72 hrs by XTT assay; type: functional, cell-based; summary of the method: as §4
[13] = test system: Lichtheimia corymbifera; experiment: Antifungal activity against Absidia corymbifera 272 after 24 hrs by microdilution method; type: functional; conditions: Lichtheimia corymbifera, 272, 24 h; summary of the method: as §3
[14] = test system: Pichia kudriavzevii; experiment: Antifungal activity against Candida krusei E28 after 48 hrs by microdilution method; type: functional; conditions: E28, 48 h; summary of the method: as §1
[15] = test system: Candida tropicalis; experiment: Antifungal activity against Candida tropicalis 156 after 48 hrs by microdilution method; type: functional; conditions: Candida tropicalis, 156, 48 h; summary of the method: as §1
[16] = test system: HeLa S3; experiment: Cytostatic activity against human HeLaS3 cells after 48 hrs by XTT assay
[17] = test system: Candida albicans; experiment: Antifungal activity against Candida albicans ATCC 90028 after 24 hrs by microdilution method; type: functional; conditions: ATCC 90028, 24 h; summary of the method: as §1
[18] = test system: Clavispora lusitaniae; experiment: Antifungal activity against Candida lusitaniae 2446/I after 24 hrs by microdilution method; type: functional; summary of the method: as §1
[19] = test system: Candida albicans; experiment: Antifungal activity against Candida albicans ATCC 44859 after 48 hrs by microdilution method; type: functional; conditions: ATCC 44859, 48 h; summary of the method: as §1
[20] = test system: Trichosporon beigelii; experiment: Antifungal activity against Trichosporon beigelii 1188 after 24 hrs by microdilution method; type: functional; conditions: Trichosporon beigelii, 1188, 24 h; summary of the method: as §1
[21] = test system: Candida tropicalis; experiment: Antifungal activity against Candida tropicalis 156 after 24 hrs by microdilution method; type: functional; conditions: Candida tropicalis, 156, 24 h; summary of the method: as §1
[22] = test system: HL-60; experiment: Cytostatic activity against human HL60 cells after 72 hrs by XTT assay; type: functional, cell-based; conditions: hl-60; summary of the method: as §4
[23] = test system: Nakaseomyces glabratus; experiment: Antifungal activity against Candida glabrata 20/I after 48 hrs by microdilution method; type: functional; summary of the method: as §1
[24] = test system: Candida parapsilosis; experiment: Antifungal activity against Candida parapsilosis ATCC 22019 after 24 hrs by microdilution method; type: functional; conditions: Lodderomyces parapsilosis, ATCC 22019, 24 h; summary of the method: as §1
[25] = test system: Pichia kudriavzevii; experiment: Antifungal activity against Candida krusei ATCC 6258 after 24 hrs by microdilution method; type: functional; conditions: ATCC 6258, 24 h; summary of the method: as §1
[26] = test system: Pichia kudriavzevii; experiment: Antifungal activity against Candida krusei E28 after 24 hrs by microdilution method; type: functional; conditions: E28, 24 h; summary of the method: as §1
[27] = test system: Aspergillus fumigatus; experiment: Antifungal activity against Aspergillus fumigatus 231 after 24 hrs by microdilution method; type: functional; conditions: Aspergillus fumigatus, 231, 24 h; summary of the method: as §3
[28] = test system: Candida albicans; experiment: Antifungal activity against Candida albicans ATCC 44859 after 24 hrs by microdilution method; type: functional; conditions: ATCC 44859, 24 h; summary of the method: as §1

Compound	MIC80 [1] [µM]	MIC80 [2] [µM]	MIC80 [3] [µM]	MIC80 [4] [µM]	MIC80 [5] [µM]	MIC80 [7] [µM]	MIC80 [8] [µM]	MIC80 [9] [µM]	MIC80 [10] [µM]	MIC80 [11] [µM]	MIC80 [13] [µM]	MIC80 [14] [µM]	MIC80 [15] [µM]	MIC80 [17] [µM]	MIC80 [18] [µM]	MIC80 [19] [µM]	MIC80 [20] [µM]	MIC80 [21] [µM]	IC50 [22]	MIC80 [23] [µM]	further results
O=C1OCC=C1c1ccc(Br)cc1	500 (≈ 120 µg/mL)	250 (≈ 59.8 µg/mL)	500 (≈ 120 µg/mL)	250 (≈ 59.8 µg/mL)	500 (≈ 120 µg/mL)	500 (≈ 120 µg/mL)	500 (≈ 120 µg/mL)	500 (≈ 120 µg/mL)	500 (≈ 120 µg/mL)	500 (≈ 120 µg/mL)	500 (≈ 120 µg/mL)	500 (≈ 120 µg/mL)	500 (≈ 120 µg/mL)	500 (≈ 120 µg/mL)	500 (≈ 120 µg/mL)	250 (≈ 59.8 µg/mL)	250 (≈ 59.8 µg/mL)	250 (≈ 59.8 µg/mL)	Not Active	500 (≈ 120 µg/mL)	IC50 ([6]; ccrf-cem): Not Active; IC50 ([12]; l1210): Not Active; IC50 ([16]; hela s3): Not Active; MIC80 [24]: 250 µM (≈ 59.8 µg/mL); MIC80 [25]: 250 µM (≈ 59.8 µg/mL); MIC80 [26]: 250 µM (≈ 59.8 µg/mL); MIC80 [27]: 250 µM (≈ 59.8 µg/mL); MIC80 [28]: 250 µM (≈ 59.8 µg/mL)
O=C1O/C(=C\CCO)C=C1c1ccc(Br)cc1	125 (≈ 36.9 µg/mL)	31.2 (≈ 9.22 µg/mL)	125 (≈ 36.9 µg/mL)	31.2 (≈ 9.22 µg/mL)	250 (≈ 73.8 µg/mL)	62.5 (≈ 18.4 µg/mL)	250 (≈ 73.8 µg/mL)	250 (≈ 73.8 µg/mL)	62.5 (≈ 18.4 µg/mL)	250 (≈ 73.8 µg/mL)	62.5 (≈ 18.4 µg/mL)	250 (≈ 73.8 µg/mL)	250 (≈ 73.8 µg/mL)	125 (≈ 36.9 µg/mL)	125 (≈ 36.9 µg/mL)	125 (≈ 36.9 µg/mL)	125 (≈ 36.9 µg/mL)	125 (≈ 36.9 µg/mL)	Not Active	250 (≈ 73.8 µg/mL)	IC50 ([6]; ccrf-cem): Not Active; IC50 ([12]; l1210): Not Active; IC50 ([16]; hela s3): Not Active; MIC80 [24]: 125 µM (≈ 36.9 µg/mL); MIC80 [25]: 125 µM (≈ 36.9 µg/mL); MIC80 [26]: 250 µM (≈ 73.8 µg/mL); MIC80 [27]: 125 µM (≈ 36.9 µg/mL); MIC80 [28]: 62.5 µM (≈ 18.4 µg/mL)
O=C1O/C(=C\CO)C=C1c1ccc(Br)cc1	62.5 (≈ 17.6 µg/mL)	7.81 (≈ 2.2 µg/mL)	62.5 (≈ 17.6 µg/mL)	7.81 (≈ 2.2 µg/mL)	15.6 (≈ 4.39 µg/mL)	15.6 (≈ 4.39 µg/mL)	31.2 (≈ 8.78 µg/mL)	15.6 (≈ 4.39 µg/mL)	15.6 (≈ 4.39 µg/mL)	15.6 (≈ 4.39 µg/mL)	15.6 (≈ 4.39 µg/mL)	62.5 (≈ 17.6 µg/mL)	31.2 (≈ 8.78 µg/mL)	7.81 (≈ 2.2 µg/mL)	7.81 (≈ 2.2 µg/mL)	7.81 (≈ 2.2 µg/mL)	31.2 (≈ 8.78 µg/mL)	15.6 (≈ 4.39 µg/mL)	Not Active	62.5 (≈ 17.6 µg/mL)	IC50 ([6]; Homo sapiens, CCRF-CEM, 72 h, read-out: IC50): 2.07 µM; IC50 ([12]; Mus musculus, L1210, 72 h, read-out: IC50): 7.71 µM; IC50 ([16]; Homo sapiens, HeLa S3, 48 h, read-out: IC50): 3.06 µM; MIC80 [24]: 31.2 µM (≈ 8.78 µg/mL); MIC80 [25]: 15.6 µM (≈ 4.39 µg/mL); MIC80 [26]: 31.2 µM (≈ 8.78 µg/mL); MIC80 [27]: 7.81 µM (≈ 2.2 µg/mL); MIC80 [28]: 1.95 µM (≈ 0.548 µg/mL)
